Measurements: article PMC7578760 (iScience, 2020)

System: CIC
Test: Nuclear/cytoplasmic distribution of CIC
Format: cell-based, human
Conditions: 293T and MCF7; FGF 10 ng/mL or EGF 75 ng/mL, time course
Procedure, shortened: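 293T and MCF7 cells grown in high-glucose DMEM with 10% FBS and penicillin-streptomycin. Endogenous CIC: cells exposed to 10 ng/mL FGF or 75 ng/mL EGF for indicated times. Exogenous CIC: cells transfected with HA-CIC plasmid for 48 h, then FGF 10 ng/mL for 0, 1, 2 h. Cells separated into nuclear and cytoplasmic fractions; CIC in each fraction detected by western blot.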

B1: EGF: mitogen, 75 ng/mL (protein, UniProt P01133 23-1207, looked up)
Pro-epidermal growth factor: PQHWSCPEGTLAGNGNSTCVGPAPFLIFSHGNSIFRIDTEGTNYEQLVVDAGVSVIMDFHYNEKRIYWVDLERQLLQRVFLNGSRQERVCNIEKNVSGMAINWINEEVIWSNQQEGIITVTDMKGNNSHILLSALKYPANVAVDPVERFIFWSSEVAGSLYRADLDGVGVKALLETSEKITAVSLDVLDKRLFWIQYNREGSNSLICSCDYDGGSVHISKHPTQHNLFAMSLFGDRIFYSTWKMKTIWIANKHTGKDMVRINLHSSFVPLGELKVVHPLAQPKAEDDTWEPEQKLCKLRKGNCSSTVCGQDLQSHLCMCAEGYALSRDRKYCEDVNECAFWNHGCTLGCKNTPGSYYCTCPVGFVLLPDGKRCHQLVSCPRNVSECSHDCVLTSEGPLCFCPEGSVLERDGKTCSGCSSPDNGGCSQLCVPLSPVSWECDCFPGYDLQLDEKSCAASGPQPFLLFANSQDIRHMHFDGTDYGTLLSQQMGMVYALDHDPVENKIYFAHTALKWIERANMDGSQRERLIEEGVDVPEGLAVDWIGRRFYWTDRGKSLIGRSDLNGKRSKIITKENISQPRGIAVHPMAKRLFWTDTGINPRIESSSLQGLGRLVIASSDLIWPSGITIDFLTDKLYWCDAKQSVIEMANLDGSKRRRLTQNDVGHPFAVAVFEDYVWFSDWAMPSVMRVNKRTGKDRVRLQGSMLKPSSLVVVHPLAKPGADPCLYQNGGCEHICKKRLGTAWCSCREGFMKASDGKTCLALDGHQLLAGGEVDLKNQVTPLDILSKTRVSEDNITESQHMLVAEIMVSDQDDCAPVGCSMYARCISEGEDATCQCLKGFAGDGKLCSDIDECEMGVPVCPPASSKCINTEGGYVCRCSEGYQGDGIHCLDIDECQLGEHSCGENASCTNTEGGYTCMCAGRLSEPGLICPDSTPPPHLREDDHHYSVRNSDSECPLSHDGYCLHDGVCMYIEALDKYACNCVVGYIGERCQYRDLKWWELRHAGHGQQQKVIVVAVCVVVLVMLLLLSLWGAHYYRTQKLLSKNPKNPYEESSRDVRSRRPADTEDGMSSCPQPWFVVIKEHQDLKNGGQPVAGEDGQAADGSMQPTSWRQEPQLCGMGTEQGCWIPVSSDKGSCPQVMERSFHMPSYGTQTLEGGVEKPHSLLSANPLWQQRALDPPHQMELTQ
modifications: Pro-epidermal growth factor
  cytosolic fraction of CIC: time-dependent increase in the cytosolic fraction of CIC
  nuclear fraction of CIC: concomitant drop of the nuclear fraction
